Paper PMC6824728 (International journal of pharmaceutics, 2019)

Key:
M-Wnt cells = test: In vitro cytotoxicity, MTT assay; assay type: cell-based, murine; conditions: 24 h of incubation
Method in brief: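 M-Wnt cells were grown in RPMI 1640 plus 1% Glutamax and seeded at 1,000 cells/well. After overnight attachment at 37°C, 5% CO2, they were treated for 24 h with graded concentrations of free compound (DMSO stock diluted in medium) or SLN formulation (dispersed in medium). Drug-free SLN, DMSO and medium controls were included. Survival was read by MTT.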

B16-F10 cells = test: In vitro cytotoxicity, MTT assay; assay type: cell-based, murine; conditions: 48 h of incubation
Method in brief: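 B16-F10 cells were grown in DMEM and seeded at 4,000 cells/well. After overnight attachment at 37°C, 5% CO2, they were exposed for 48 h to graded concentrations of free compound (DMSO stock diluted in medium) or SLN formulation (dispersed in medium). Drug-free SLNs, DMSO and medium served as controls. Survival was read by MTT.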

B16-F10 tumor = test: Antitumor activity in mice with pre-established B16-F10 tumors; assay type: in vivo; conditions: B16-F10 s.c. tumors, i.v. 50 mg/kg DHA-dFdC on days 7, 10, 13, 16
B16-F10 tumors = test: Histology; assay type: in vivo, C57BL/6 mice; conditions: tumors collected day 17; i.v. 50 mg/kg DHA-dFdC x 4
Method in brief: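 Female C57BL/6 mice (18–20 g, 6–8 weeks) received 5 × 10^5 B16-F10 cells s.c. in the right flank on day 0. They were randomized on day 7 and dosed i.v. every 3 days ×4 at 50 mg/kg. Free compound was given in Tween 80/ethanol/5% mannitol vehicle; SLNs were dispersed in 5% mannitol. Tumors were harvested day 17, formalin-fixed, embedded and H&E stained.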

[1] = ref Naguib et al., 2016; cited from earlier work
[2] = Tween 80-ethanol-water solution, room temperature; ref Naguib et al., 2016; cited from earlier work
[3] = 20°C; ref Kim and Hsieh, 2001; Wu and Hopkins, 1999; cited from earlier work

Q: Which results are given for CC/C=C\C/C=C\C/C=C\C/C=C\C/C=C\C/C=C\CCC(=O)Nc1ccn([C@@H]2O[C@H](CO)[C@@H](O)C2(F)F)c(=O)n1 [DHA-dFdC, 4-(N)-docosahexaenoyl 2′, 2′-difluorodeoxycytidine]?
A: IC50 (M-Wnt cells): 2150 nM; IC50 (B16-F10 cells): 1810 nM; Tumor growth delay (B16-F10 tumor): 4 days; Tumor histology (H&E) (B16-F10 tumors): vascular collapse and necrotic areas; Intrinsic solubility in water [1]: ~ 25 μg/mL; Half-life of DHA-dFdC in solution [2]: ~ 14 h

Q: With Tween 20 as the molecule, how does the Critical micelle concentration [3] read?
A: ~ 1 % (w/v)
